Data on 1 compound can be found in ChEMBL document CHEMBL4359831, “Chemoproteomics of an Indole-Based Quinone Epoxide Identifies Druggable Vulnerabilities in Vancomycin-Resistant Staphylococcus aureus” (J Med Chem, 2019).

SMILES strings stand for the structures. In brackets after ≈: the same amount, converted by molar mass. Activity calls are given as the source filed them.

Assay [1] relates to Staphylococcus aureus. The experiment in a line: Binding affinity to Staphylococcus aureus ATCC 29213 DAPDC at 10 uM in presence of 9-(Pent-4-yn-1-yl)-1a,10a-dihydro-2H-oxireno[2',3':4,5]-benzo[1,2-a]carbazole-2,10(9H)-dione after 1 hr by biotin-azide fluorescence dependent LC-MS/MS-based ABPP assay. The gist of the method: (§1)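 Competitive LC–MS/MS ABPP on S. aureus soluble proteome. Pretreatment 1 h with DMSO, compound (10 μM), comparator (10 μM) or iodoacetamide (10 mM). Chase with alkyne probe (10 μM, 1 h), then Cu-catalysed click with biotin-azide and LC–MS/MS. Targets were proteins at ratio ≤0.1 versus DMSO in the compound and IAM groups and ~1 in the comparator group.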

In assay [2] the test system is Staphylococcus aureus. The assay can be described thus: Antibacterial activity against Staphylococcus aureus ATCC 29213 after 16 to 18 hrs by CLSI M07-A10 protocol based dilution method. The class given is functional. An outline of the steps:
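MIC against ATCC 29213 determined by a previously described protocol; values in μg/mL.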

Assay [3] deals with Staphylococcus aureus. The assay can be described thus: Bactericidal activity against Staphylococcus aureus ATCC 29213 at 1 to 10 times MIC preincubated up to 24 hrs under shaking condition followed by bacterial plating on Tryptic Soy agar and measured after 18 to 20 hrs by time kill assay. The class given is functional, organism-based.
Assay [4] concerns Staphylococcus aureus. The assay can be described thus: Antibacterial activity against vancomycin-resistant Staphylococcus aureus HIP11714 after 16 to 18 hrs by CLSI M07-A10 protocol based dilution method. In kind it is functional.
Assay [5] concerns the target T1, Alkaline phosphatase synthesis transcriptional regulatory protein (Staphylococcus aureus) (UniProt W8TVM3).
T1 sequence (whole entry): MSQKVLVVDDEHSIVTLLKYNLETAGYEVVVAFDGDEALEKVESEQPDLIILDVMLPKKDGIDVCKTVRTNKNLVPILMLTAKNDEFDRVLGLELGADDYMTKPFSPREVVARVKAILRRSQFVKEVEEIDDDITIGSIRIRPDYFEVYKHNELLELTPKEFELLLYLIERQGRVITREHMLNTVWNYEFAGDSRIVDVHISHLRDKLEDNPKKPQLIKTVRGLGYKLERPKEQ
The assay can be described thus: Binding affinity to Staphylococcus aureus ATCC 29213 Transcriptional regulator PhoP at 10 uM in presence of 9-(Pent-4-yn-1-yl)-1a,10a-dihydro-2H-oxireno[2',3':4,5]-benzo[1,2-a]carbazole-2,10(9H)-dione after 1 hr by biotin-azide fluorescence dependent LC-MS/MS-based ABPP assay. The gist of the method: as §1

A short description of assay [6]: L-cysteine reactivity in pH 7.4 phosphate buffer assessed as pseudo first order rate constant at 100 uM measured at 10 mins time interval up to 60 mins by HPLC analysis.
For assay [7], the system named is Staphylococcus aureus. The experiment in a line: Antibacterial activity against vancomycin-resistant Staphylococcus aureus SA-HIP-11983 after 16 to 18 hrs by CLSI M07-A10 protocol based dilution method. In kind it is functional.
A short description of assay [8]: L-cysteine reactivity in pH 7.4 phosphate buffer at 100 uM preincubated for 1 hr followed by mono-bromobimane addition and measured after 30 mins by fluorescence based competition assay.
In assay [9] the test system is Staphylococcus aureus. The assay can be described thus: Binding affinity to Staphylococcus aureus ATCC 29213 Methionine aminopeptidase at 10 uM in presence of 9-(Pent-4-yn-1-yl)-1a,10a-dihydro-2H-oxireno[2',3':4,5]-benzo[1,2-a]carbazole-2,10(9H)-dione after 1 hr by biotin-azide fluorescence dependent LC-MS/MS-based ABPP assay. An outline of the steps:
as §1

Assay [10] concerns the target T2, Arsenate reductase (Staphylococcus aureus) (UniProt P0A006).
T2 sequence (whole entry): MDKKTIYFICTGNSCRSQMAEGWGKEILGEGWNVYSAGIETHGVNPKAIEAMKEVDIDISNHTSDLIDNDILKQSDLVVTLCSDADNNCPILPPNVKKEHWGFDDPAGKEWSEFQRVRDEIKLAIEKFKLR
The assay can be described thus: Binding affinity to Staphylococcus aureus ATCC 29213 Arsenate reductase at 10 uM in presence of 9-(Pent-4-yn-1-yl)-1a,10a-dihydro-2H-oxireno[2',3':4,5]-benzo[1,2-a]carbazole-2,10(9H)-dione after 1 hr by biotin-azide fluorescence dependent LC-MS/MS-based ABPP assay. An outline of the steps:
as §1

Assay [11] has as its system Staphylococcus aureus. The assay can be described thus: Binding affinity to Staphylococcus aureus ATCC 29213 Catabolite control protein A at 10 uM in presence of 9-(Pent-4-yn-1-yl)-1a,10a-dihydro-2H-oxireno[2',3':4,5]-benzo[1,2-a]carbazole-2,10(9H)-dione after 1 hr by biotin-azide fluorescence dependent LC-MS/MS-based ABPP assay. An outline of the steps: as §1

As a reminder, the MIC is the smallest concentration in the dilution series that meets the test's criterion for growth inhibition. A low value points to inhibition by little substance. Turning to `CC(C)n1c2ccccc2c2ccc3c(c21)C(=O)C1OC1C3=O` (stereo unspecified), the outcome (in the assay with Staphylococcus aureus [1]; in the assay with Staphylococcus aureus [3]; in assay [5]; in [8]; with Staphylococcus aureus [9]; in assay [10]) was Active. For the same compound, in the assay on Staphylococcus aureus [11], the result was Active. The MIC is 0.125 to 0.5 µg/mL (≈ 0.409 to 1.64 µM) in the assay on Staphylococcus aureus [2], 0.5 µg/mL (≈ 1.64 µM) with Staphylococcus aureus [4] and 0.5 µg/mL (≈ 1.64 µM) in the assay with Staphylococcus aureus [7]. For the same compound, in assay [6], the K turned out to be 7.54 ×10⁻² /min.
